The record followed here is ChEMBL document CHEMBL1133565 (J Med Chem, 2000).

Each structure is given as a SMILES string.

The target of experiment [1] is T1, Sodium-dependent dopamine transporter (Homo sapiens, UniProt Q01959). In words: Inhibition of reuptake of [3H]DA (20 nM) by dopamine transporter. The method in brief:
(§1)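 Uptake used whole confluent cells: hSERT in HEK293; hDAT in C6, later HEK293. Cells were washed and scraped in PBS at 25 °C, then preincubated 10 min with drug in Krebs HEPES at 25 °C. [3H]5HT or [3H]DA was added at 20 nM final for 10 min, then filtered on 0.05% polyethylenimine-soaked filters. Six drug concentrations, each in triplicate.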

In experiment [2] the target is T1, Sodium-dependent dopamine transporter. Kind of experiment: Binding affinity against cloned human dopamine transporter using 40-80 pM [125I]RTI. The method in brief:
(§2)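 Membranes from cells expressing recombinant human transporters: DAT in C6 cells, later HEK293; SERT and NET in HEK293. Cells lysed (2 mM HEPES, 1 mM EDTA), spun at 30000g, resuspended in 0.32 M sucrose, about 15 µg protein. GF/C filtration. Duplicates; IC50 converted to Ki by Cheng-Prusoff.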

The target in experiment [3] is T2, Sodium-dependent noradrenaline transporter (Homo sapiens, UniProt P23975). In words: Binding affinity against norepinephrine cloned human transporter using 40-80 pM [125I]RTI.
Target sequence in this assay (P23975 whole entry): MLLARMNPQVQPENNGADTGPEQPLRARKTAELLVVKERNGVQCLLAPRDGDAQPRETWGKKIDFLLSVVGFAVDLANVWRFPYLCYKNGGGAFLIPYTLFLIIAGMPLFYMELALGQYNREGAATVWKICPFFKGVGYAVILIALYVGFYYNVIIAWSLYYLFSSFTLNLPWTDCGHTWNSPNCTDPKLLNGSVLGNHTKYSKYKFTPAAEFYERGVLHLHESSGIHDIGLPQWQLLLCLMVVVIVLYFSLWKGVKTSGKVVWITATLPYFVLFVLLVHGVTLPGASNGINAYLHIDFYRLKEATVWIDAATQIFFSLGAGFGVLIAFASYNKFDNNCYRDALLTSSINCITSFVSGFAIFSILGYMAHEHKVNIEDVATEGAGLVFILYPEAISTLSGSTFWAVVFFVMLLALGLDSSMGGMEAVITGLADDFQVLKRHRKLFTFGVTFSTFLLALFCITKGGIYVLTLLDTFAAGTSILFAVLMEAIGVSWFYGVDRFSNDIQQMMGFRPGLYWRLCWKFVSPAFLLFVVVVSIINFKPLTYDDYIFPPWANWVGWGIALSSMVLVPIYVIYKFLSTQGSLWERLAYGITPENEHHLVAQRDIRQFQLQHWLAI
Experiment [4] addresses T2, Sodium-dependent noradrenaline transporter. Kind of experiment: Inhibition of reuptake of [3H]-NE (20 nM) by norepinephrine transporter.
Target sequence in this assay (P23975 whole entry): as above
The target in experiment [5] is T3, Sodium-dependent serotonin transporter (Homo sapiens, UniProt P31645). In words: Binding affinity against cloned serotonin human transporter using 40-80 PM [125I]RTI. In short, it runs like this:
as §2
Target sequence in this assay (P31645 whole entry): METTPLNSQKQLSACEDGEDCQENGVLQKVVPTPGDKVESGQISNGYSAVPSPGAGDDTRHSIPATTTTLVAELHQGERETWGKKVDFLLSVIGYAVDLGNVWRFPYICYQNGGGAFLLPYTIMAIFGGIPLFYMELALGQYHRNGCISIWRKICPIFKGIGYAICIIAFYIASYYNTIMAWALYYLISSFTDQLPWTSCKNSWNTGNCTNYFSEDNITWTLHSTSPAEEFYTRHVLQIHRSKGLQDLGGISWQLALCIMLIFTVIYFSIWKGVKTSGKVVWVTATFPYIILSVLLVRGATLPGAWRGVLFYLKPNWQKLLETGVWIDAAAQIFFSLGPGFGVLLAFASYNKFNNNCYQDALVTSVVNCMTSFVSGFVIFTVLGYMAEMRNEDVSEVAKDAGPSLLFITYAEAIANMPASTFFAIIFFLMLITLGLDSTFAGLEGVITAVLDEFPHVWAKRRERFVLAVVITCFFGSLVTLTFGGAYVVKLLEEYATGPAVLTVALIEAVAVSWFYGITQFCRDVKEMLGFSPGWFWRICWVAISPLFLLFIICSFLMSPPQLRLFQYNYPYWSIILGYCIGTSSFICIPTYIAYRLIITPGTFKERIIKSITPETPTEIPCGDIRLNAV

Experiment [6] concerns the target T3, Sodium-dependent serotonin transporter. In words: Inhibition of reuptake of [3H]5-HT (20 nM) by serotonin transporter. In short, it runs like this:
as §1
Target sequence in this assay (P31645 whole entry): as above

The target is the same in experiment [7]. In words: Ratio of serotonin uptake to serotonin binding.
Target sequence in this assay (P31645 whole entry, looked up): as the sequence (P31645 whole entry) above
For experiment [8], the target named is Monoamine transporters; serotonin & dopamine (Homo sapiens) (UniProt P31645+Q01959). In words: Ratio of inhibition of serotonin uptake to inhibition of dopamine uptake. Type of experiment: protein assay.
Chain of Monoamine transporters; serotonin & dopamine (Homo sapiens) (P31645 whole entry, looked up): as the sequence (P31645 whole entry) above
Chain of Monoamine transporters; serotonin & dopamine (Homo sapiens) (Q01959 whole entry, looked up): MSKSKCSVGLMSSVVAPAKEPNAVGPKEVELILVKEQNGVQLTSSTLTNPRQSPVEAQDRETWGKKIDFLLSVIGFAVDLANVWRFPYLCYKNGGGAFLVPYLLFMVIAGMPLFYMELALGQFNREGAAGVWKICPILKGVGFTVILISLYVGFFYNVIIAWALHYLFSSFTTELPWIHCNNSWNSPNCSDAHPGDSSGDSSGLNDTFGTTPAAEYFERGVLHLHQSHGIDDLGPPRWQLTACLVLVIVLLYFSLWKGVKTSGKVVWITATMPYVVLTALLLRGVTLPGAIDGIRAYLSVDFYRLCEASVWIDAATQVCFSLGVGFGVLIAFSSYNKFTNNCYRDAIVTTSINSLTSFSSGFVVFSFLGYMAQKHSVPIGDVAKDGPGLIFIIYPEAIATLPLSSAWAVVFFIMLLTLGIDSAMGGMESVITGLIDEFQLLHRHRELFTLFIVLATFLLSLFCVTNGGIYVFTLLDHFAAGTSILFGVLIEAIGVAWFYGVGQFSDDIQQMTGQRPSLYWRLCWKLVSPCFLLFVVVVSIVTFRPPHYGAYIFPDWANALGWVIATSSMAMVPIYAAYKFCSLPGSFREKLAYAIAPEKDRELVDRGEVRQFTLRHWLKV
Experiment [9] addresses T1, Sodium-dependent dopamine transporter. Kind of experiment: Ratio of dopamine uptake to dopamine binding.
The target in experiment [10] is T2, Sodium-dependent noradrenaline transporter. Kind of experiment: Ratio of norepinephrine uptake to norepinephrine binding.
Target sequence in this assay (P23975 whole entry, looked up): as the sequence (P23975 whole entry) above
The species entered for experiment [11] is Mus musculus. Kind of experiment: Effective dose on 8 hr locomotor assay in mice (value is standard error of the population of 72 independent determinations). Type of experiment: functional. The method in brief:
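Groups of 8 nonhabituated male Swiss-Webster mice (Hsd:ND4, 2-3 months), dosed ip in 0.9% saline vehicle just before testing. Horizontal photobeam breaks counted in 10-min bins for 8 h from 0800 h, one mouse per chamber.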

T1 sequence (Q01959 whole entry): as the sequence (Q01959 whole entry, looked up) above

Usually IC50 stands for the concentration at which inhibition is half-maximal. A lower IC50 goes with greater potency in that assay. In general, Ki refers to a dissociation constant, usually derived from enzyme kinetics or from competition with a known ligand. Read a low Ki as a stronger hold on the target. Regarding `CN([C@H]1C[C@@H](c2ccc(Cl)c(Cl)c2)c2ccccc21)C(C)(C)C` (relative stereo), the IC50 in experiment [1] and in [4] was over 10000 nM each time. The inhibitory constant (Ki) is 2800 nM in experiment [2], 2200 nM in experiment [3] and over 10000 nM in [5].
For the compound `CC(C)N(C)[C@H]1C[C@@H](c2ccc(Cl)c(Cl)c2)c2ccccc21`, the half-maximal inhibitory concentration (IC50) in [1] was 960 nM; in experiment [4] it was 1800 nM; in experiment [6] it was 1800 nM. The figures for the Ki in [2], in experiment [3] and in experiment [5] were 680 nM, 650 nM and 73 nM, respectively. In addition, the Ratio was 25 in [7], 1.9 in [8] and 1.4 in experiment [9].
For the compound `CCCN[C@H]1C[C@@H](c2ccc(Cl)c(Cl)c2)c2ccccc21` (relative stereo), the IC50 worked out at 620 nM in [1], 630 nM in experiment [4] and 1300 nM in experiment [6]. Moreover, the Ki in experiment [2] came out at 280 nM; in [3] it was 540 nM; in experiment [5], 500 nM. The Ratio in experiment [7] worked out at 2.6; in experiment [8], 2.1; in [9] it was 2.2; in experiment [10], 1.2.
With `CN(C)[C@@H]1C[C@@H](c2ccc(Cl)c(Cl)c2)c2ccccc21` (stereo in doubt; (-)) [listing 1 of 2 here], the Ratio in experiment [8] came to 0.02; in experiment [9], 17.
One may read the ED50 as the dose that gives a 50% effect, or the effect in half of the subjects. Low readings indicate an effect at a small dose, high ones a need for a large dose. As for `CN(Cc1ccccc1)[C@@H]1C[C@@H](c2ccc(Cl)c(Cl)c2)c2ccccc21` (relative stereo), the IC50 worked out at 550 nM in experiment [1], 1600 nM in experiment [4] and 3700 nM in [6]. Further, the Ki in experiment [2] is 120 nM; in [3], 2800 nM; in experiment [5] it was 180 nM. This compound also showed an ED50 in [11] of 5.7 mg/kg. The Ratio in experiment [7] worked out at 21; in [8], 6.7; in experiment [9], 4.6.
Turning to `CCN(C)[C@H]1C[C@@H](c2ccc(Cl)c(Cl)c2)c2ccccc21` (relative stereo), the figures for the IC50 in [1], in experiment [4] and in [6] were 530 nM, 4400 nM and 72 nM, respectively. Moreover, the figures for the Ki in experiment [2], in experiment [3] and in experiment [5] were 660 nM, 2400 nM and 13 nM, respectively. In addition, the Ratio amounted to 5.5 in experiment [7], 0.14 in [8], 0.8 in [9] and 1.8 in experiment [10].
For `CCN(C)[C@@H]1C[C@@H](c2ccc(Cl)c(Cl)c2)c2ccccc21` (relative stereo), the half-maximal inhibitory concentration (IC50) in experiment [1] was determined as 270 nM; in experiment [4], 150 nM; in experiment [6] it was 24 nM. Besides, the Ki came out at 39 nM in experiment [2], 250 nM in experiment [3] and 16 nM in experiment [5]. Further, the ED50 in [11] is 2.7 mg/kg. Further, the Ratio in experiment [7] amounted to 1.5; in [8], 0.089; in experiment [9], 6.9; in experiment [10], 0.6.
For `CN([C@@H]1C[C@@H](c2ccc(Cl)c(Cl)c2)c2ccccc21)C(C)(C)C` (relative stereo), the IC50 in [1] was 2700 nM; in [4] it was 1000 nM; in experiment [6] it was over 10000 nM. The Ki in experiment [2] was found to be 890 nM; in [3], 440 nM; in experiment [5], 4700 nM. Moreover, the Ratio in experiment [9] is 3.
With `Clc1ccc([C@@H]2C[C@@H](NCc3ccccc3)c3ccccc32)cc1Cl` (relative stereo), the IC50 in [1] was 130 nM; in experiment [4], 2600 nM; in [6], over 10000 nM. In addition, the Ki in [2] is 80 nM; in experiment [3] it was 460 nM; in experiment [5], 380 nM. The compound further returned a median effective dose (ED50) in experiment [11] of over 20 mg/kg. Besides, in experiment [9], the Ratio was found to be 1.6.
Compound `CN[C@@H]1C[C@@H](c2ccc(Cl)c(Cl)c2)c2ccccc21` (relative stereo) [(R,S)-INDATRALINE] had an ED50 in [11] of 1.2 mg/kg.
`CCCN(C)[C@H]1C[C@@H](c2ccc(Cl)c(Cl)c2)c2ccccc21` (relative stereo): the IC50 was 1000 nM in [1], 540 nM in [4] and 810 nM in experiment [6]. In addition, the Ki in experiment [3] is 2000 nM; in experiment [5], 200 nM. For the same compound, the Ratio in experiment [7] came out at 4; in experiment [8], 0.8; in [9], 0.83; in experiment [10], 0.27.
For the compound `CN(C)[C@@H]1C[C@@H](c2ccc(Cl)c(Cl)c2)c2ccccc21` (relative stereo), the Ratio is 200 in experiment [7], 0.033 in [8] and 11 in [9].
Regarding `CC(C)N[C@@H]1C[C@@H](c2ccc(Cl)c(Cl)c2)c2ccccc21`, the IC50 was 51 nM in [1], 75 nM in experiment [4] and 240 nM in experiment [6]. In addition, the results for the Ki in experiment [2], in [3] and in experiment [5] were 32 nM, 110 nM and 93 nM, respectively. The 50% effect level in experiment [11] (ED50) was put at a dose of 3.1 mg/kg. Also, the Ratio in experiment [7] was determined as 2.6; in experiment [8] it was 4.7; in [9], 1.6; in experiment [10], 0.68.
Consider `CN(Cc1ccccc1)[C@H]1C[C@@H](c2ccc(Cl)c(Cl)c2)c2ccccc21` (relative stereo), for which the Ki in experiment [2] is over 10000 nM; in experiment [3], over 10000 nM; in experiment [5] it was 300 nM. Besides, the concentration for half-maximal inhibition (IC50) in [4] was over 10000 nM; in experiment [6], 700 nM. The Ratio in [7] is 2.3.
For `CCN[C@H]1C[C@@H](c2ccc(Cl)c(Cl)c2)c2ccccc21`, the values for the IC50 in experiment [1], in [4] and in experiment [6] were 1000 nM, 170 nM and 19 nM, respectively. Moreover, the inhibition constant (Ki) was determined as 140 nM in experiment [2] and 4.7 nM in experiment [5]. The figures for the Ratio in experiment [7], in experiment [8] and in experiment [9] were 4, 0.02 and 11, respectively.
`CCN[C@@H]1C[C@@H](c2ccc(Cl)c(Cl)c2)c2ccccc21` (relative stereo): the half-inhibitory concentration (IC50) in [1] was 61 nM; in experiment [4], 28 nM; in experiment [6], 13 nM. In addition, the Ki in experiment [2] came out at 8.1 nM; in experiment [3], 48 nM; in experiment [5] it was 2 nM. The 50% effect level in experiment [11] (ED50) was put at a dose of 1 mg/kg. For the same compound, the Ratio in experiment [7] is 6.5; in [8], 0.21; in experiment [9], 7.5.
Turning to `Clc1ccc([C@@H]2C[C@H](NCc3ccccc3)c3ccccc32)cc1Cl` (relative stereo), the IC50 is 5300 nM in [1], over 10000 nM in [4] and over 10000 nM in [6]. Further, the results for the Ki in experiment [2], in experiment [3] and in experiment [5] were 1100 nM, 4800 nM and 2100 nM, respectively.
Turning to `CC(C)(C)N[C@H]1C[C@@H](c2ccc(Cl)c(Cl)c2)c2ccccc21` (relative stereo), the values for the IC50 in experiment [1], in experiment [4] and in [6] were 1500 nM, 1800 nM and over 10000 nM, respectively. In addition, the inhibitory constant (Ki) in [2] worked out at 650 nM; in experiment [3], 1100 nM; in [5], 1700 nM. In addition, the Ratio in [9] worked out at 2.3; in experiment [10], 1.6.
`CN(C)[C@H]1C[C@@H](c2ccc(Cl)c(Cl)c2)c2ccccc21` (relative stereo): the values for the IC50 in experiment [1], in experiment [4] and in experiment [6] were 550 nM, 86 nM and 5.5 nM, respectively. Also, the Ki in [2] stood at 63 nM; in experiment [3] it was 150 nM; in experiment [5] it was 2.4 nM. For the same compound, the Ratio is 2.3 in [7], 0.01 in experiment [8] and 8.7 in [9].
For `CN(C)[C@@H]1C[C@@H](c2ccc(Cl)c(Cl)c2)c2ccccc21` (stereo in doubt; (-)) [listing 2 of 2 here], the concentration for half-maximal inhibition (IC50) in experiment [1] came to 650 nM; in experiment [4] it was 130 nM; in experiment [6], 130 nM. In addition, the Ki in [2] came out at 38 nM; in experiment [3], 130 nM; in [5] it was 3.6 nM.
Consider `CN(C)[C@@H]1C[C@@H](c2ccc(Cl)c(Cl)c2)c2ccccc21` (stereo in doubt; (+)) [listing 1 of 2 here], for which the values for the IC50 in [1], in experiment [4] and in experiment [6] were 120 nM, 21 nM and 6.3 nM, respectively. The inhibitory constant (Ki) was 8.7 nM in experiment [2], 52 nM in [3] and 0.06 nM in [5]. It took a dose of 0.96 mg/kg to reach the 50% effect level in experiment [11] (ED50).
Turning to `CC(C)N[C@H]1C[C@@H](c2ccc(Cl)c(Cl)c2)c2ccccc21` (relative stereo), the IC50 in experiment [1] stood at 1400 nM; in [4], 1500 nM; in experiment [6], 300 nM. In addition, the inhibitory constant (Ki) was determined as 450 nM in experiment [2], 3500 nM in experiment [3] and 130 nM in [5]. In addition, the Ratio in experiment [7] turned out to be 2.3; in [8], 0.21; in experiment [9] it was 3.1; in [10], 0.43.
As for `CN(C)[C@@H]1C[C@@H](c2ccc(Cl)c(Cl)c2)c2ccccc21` (stereo in doubt; (+)) [listing 2 of 2 here], the values for the Ratio in [7], in [8] and in [9] were 110, 0.053 and 14, respectively.
